≈ marks a conversion by molar mass, not a printed value. Calls of active or inactive are those of the source. The rule behind the calls is not given here.
Assays:
[1] = tested on: Staphylococcus aureus; assay: Antibacterial activity against Staphylococcus aureus after 2 days by agar plate dilution method; type: functional; conditions: 48 h
In short: (§1)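 Agar plate dilution: each sample concentration is incorporated into soybean casein digest (SCD) agar. Gram-positive bacteria are applied to the agar surface and incubated 2 days at 30 °C. Activity is judged by whether colonies form.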

[2] = tested on: Bacillus subtilis; assay: Antibacterial activity against Bacillus subtilis after 2 days by agar plate dilution method; type: functional; conditions: 48 h; in short: as §1
[3] = tested on: Botrytis cinerea; assay: Antifungal activity against Botrytis cinerea after 2 days by agar plate dilution method; type: functional, organism-based
In short: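 Agar plate dilution: each sample concentration is incorporated into potato dextrose (PD) agar. Fungus is applied to the agar surface and incubated 2 days at 30 °C. Activity is judged by whether spores form.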

SMILES	MIC [1] [µg/mL]	MIC [2] [µg/mL]	Activity [3]
C=C(C)[C@@H]1C[C@@H](OC(=O)C(C)C)[C@@]2(C1)C(C)=CC(=O)[C@H](O)[C@H]2C	250 (≈ 780 µM)	250 (≈ 780 µM)	
C=C(C)[C@@H]1C[C@@H](OC(=O)/C(C)=C/C)[C@@]2(C1)C(C)=CC(=O)[C@H](O)[C@H]2C	100 (≈ 301 µM)	250 (≈ 752 µM)	Active

The remaining compounds from weak to strong by MIC [1], led by results:

MIC [1] [µg/mL]	MIC [2] [µg/mL]	SMILES	Activity [3]
500 (≈ 2000 µM)	500 (≈ 2000 µM)	C=C(C)[C@@H]1C[C@@H](O)[C@@]2(C1)C(C)=CC(=O)[C@H](O)[C@H]2C	
100 (≈ 301 µM)	250 (≈ 752 µM)	C=C(C)[C@@H]1C[C@@H](OC(=O)C=C(C)C)[C@@]2(C1)C(C)=CC(=O)[C@H](O)[C@H]2C	
100 (≈ 458 µM)	100 (≈ 458 µM)	C=C(C)[C@@H]1CC[C@@]2(C1)C(C)=CC(=O)C[C@H]2C [SOLAVETIVONE]	
